The source made the active and inactive calls. No cut-off for these calls is given here.

For assay [1], the target named is T1, Prostaglandin E synthase (Homo sapiens) (UniProt O14684).
T1 sequence (whole entry): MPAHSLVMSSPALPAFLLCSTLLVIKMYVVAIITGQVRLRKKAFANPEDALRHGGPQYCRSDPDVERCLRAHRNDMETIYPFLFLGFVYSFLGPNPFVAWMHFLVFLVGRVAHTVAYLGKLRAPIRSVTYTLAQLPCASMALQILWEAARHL
The assay is described as follows: Inhibition of human recombinant mPGES-1 in assessed as conversion of PGH2 into PGE2 at 1 uM at 20 degC after 5 mins by HPLC-UV analysis. The procedure, abridged:
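Commercial microsomal human recombinant mPGES-1, diluted about 1:200 in phosphate buffer (50 mM sodium phosphate, 100 mM NaCl, 20% glycerol, pH 7.2). Compound in DMSO added to Tris buffer (50 mM, pH 7.2) with freshly dissolved 2.5 mM reduced glutathione, 5 min, then enzyme, 5 min preincubation at room temperature. PGH2 started reaction, 5 min at room temperature. PGE2 measured by online SPE-HPLC-UV at 195 nm. Reference incubations without enzyme gave non-enzymatic PGE2.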

The target in assay [2] is T2, Prostaglandin E synthase (Homo sapiens, UniProt O14684).
T2 sequence (O14684 whole entry): T1 sequence (whole entry)
The assay is described as follows: Inhibition of mPGES-1. The procedure, abridged: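 PGH2 was the substrate, and reactions ran for 5 min. One version used microsomes from A549 cells at 0 °C. The other used commercial microsomes containing human recombinant mPGES-1, at 20 °C or room temperature, in 50 mM Tris pH 7.2 with 2.5 mM GSH. PGE2 formed was measured by online solid-phase extraction HPLC with UV detection.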

The target of assay [3] is T2, Prostaglandin E synthase. The assay is described as follows: Inhibition of mPGES-1 in human A549 cell microsomes assessed as conversion of PGH2 into PGE2 at 0 degC after 5 mins by HPLC-UV analysis. Details: species or system Microsome. The procedure, abridged: (§1)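 Enzyme source was microsomes from A549 cells. Compound was incubated with PGH2 substrate for 5 min at 0 °C. PGE2 formation was monitored by online solid phase extraction HPLC with UV detection. Values are means of at least two independent determinations.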

Assay [4] addresses T1, Prostaglandin E synthase (Homo sapiens). In words: Inhibition of mPGES-1 in human A549 cell microsomes assessed as conversion of PGH2 into PGE2 at 3.3 uM at 0 degC after 5 mins by HPLC-UV analysis. The conditions noted are these: Microsome. The gist of the method: as §1
The target is the same in assay [5]. The assay is described as follows: Inhibition of human recombinant mPGES-1 in assessed as conversion of PGH2 into PGE2 at 10 uM at 20 degC after 5 mins by HPLC-UV analysis in presence of 0.1% Triton X-100. The procedure, abridged:
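Human recombinant mPGES-1 microsomes in Tris buffer (50 mM, pH 7.2) containing 2.5 mM glutathione, with 0.1% Triton X-100 added. Compound in DMSO, 5 min preincubation with enzyme at room temperature, then PGH2 substrate, 5 min reaction at 20 °C. PGE2 formed was quantified by online solid phase extraction HPLC with UV detection.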

For assay [6], the target named is T2, Prostaglandin E synthase. The assay is described as follows: Inhibition of human recombinant mPGES-1 in assessed as conversion of PGH2 into PGE2 at 20 degC after 5 mins by HPLC-UV analysis. The procedure, abridged:
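Commercial microsomal human recombinant mPGES-1, diluted about 1:200 in phosphate buffer (50 mM sodium phosphate, 100 mM NaCl, 20% glycerol, pH 7.2). Compound in DMSO added to Tris buffer (50 mM, pH 7.2) with freshly dissolved 2.5 mM reduced glutathione, 5 min, then enzyme, 5 min preincubation at room temperature. PGH2 started reaction, 5 min at room temperature.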

What is called inhibition is how much of the control response was suppressed. In general, IC50 refers to the midpoint of a concentration-inhibition curve. In the case of `CCCCCCCCCCCC(=O)c1c(C)c(CCC(=O)O)n(C)c1C`, the values for the inhibition in assay [1] and in assay [4] were 54% and 74%, respectively. For the same molecule, the IC50 on Prostaglandin E synthase [2] came to 800 nM; on Prostaglandin E synthase [3] it was 800 nM; at Prostaglandin E synthase [6], 670 nM. Besides, in assay [5], the inhibition result is “inactive”.

As to `Cc1c(C(=O)Cc2ccc(-c3ccccc3)cc2)c(C)n(C)c1CCC(=O)O`, the inhibition entry in assay [1] is “inactive”.

`CS(=O)(=O)Nc1ccc([N+](=O)[O-])cc1OC1CCCCC1` [NS-398]: the IC50 at Prostaglandin E synthase [2] is 10000 nM.

On to `CCCCCCCCCCCC(=O)c1c(C)c(CCC(=O)NS(C)(=O)=O)n(C)c1C`, for which the inhibition in assay [1] was 52%. Moreover, the inhibition result in assay [5] is “inactive”. Besides, on Prostaglandin E synthase [6], the IC50 turned out to be 600 nM.

`CCCCCCCCCCCCc1c(C)c(C(=O)O)n(C)c1C`: the inhibition in assay [1] turned out to be 37%.

Regarding `CCCCCCCCCCCCCCCCCC(=O)c1c(C)c(CCC(=O)O)n(C)c1C`, the inhibition in assay [1] stood at 97%. For the same molecule, the inhibition result in assay [4] was “inactive”.

Take `CCCCCCCCCCCC(=O)c1cc(C(=O)O)n(C)c1`: the inhibition result in assay [1] is “inactive”.

On to `CCCCCCCCCCCCCCCC(=O)c1c(C)c(CCC(=O)O)n(C)c1C`, for which the inhibition stood at 97% in assay [1] and 35% in assay [4].

For the molecule `CCCCCCCCCC(=O)c1c(C)c(CCC(=O)O)n(C)c1C`, the inhibition result in assay [1] was “inactive”. For the same molecule, the inhibition in assay [4] came out at 62%.

For the molecule `CCCC(=O)c1c(C)c(CCC(=O)O)n(C)c1C`, the inhibition result in assay [1] and in assay [4] was “inactive” throughout.

Regarding `CC(C)c1ccc2c(c1)c(SC(C)(C)C)c(CC(C)(C)C(=O)O)n2Cc1ccc(Cl)cc1`, the inhibition in assay [5] came out at 75%.

Take `CCCCCCCCCCCC(=O)c1c(C)c(CC(=O)O)n(Cc2ccccc2)c1C`: the inhibition in assay [1] came to 35%.

For `CCCCCCCCOc1ccccc1C(=O)c1c(C)c(CCC(=O)O)n(C)c1C`, the inhibition result in assay [1] was “inactive”. The inhibition in assay [4] was found to be 23%.

For `CCCCCCCCCCCC(=O)c1c(C)c(C(=O)O)n(Cc2ccccc2)c1C`, the inhibition in assay [1] is 65%.

As for `Cc1c(C(=O)c2cccc3ccccc23)c(C)n(C)c1CCC(=O)O`, the inhibition result in assay [1] and in assay [4] was “inactive” each time.

As for `CCCCCCCCCCCC(=O)c1c(C)c(CCC(=O)O)n(Cc2ccccc2)c1C`, in assay [1], the inhibition was determined as 62%.

Regarding `CCCCCCCCCCCC(=O)c1cc(CCC(=O)O)n(C)c1`, in assay [1], the inhibition entry was “inactive”.

Take `CCCCCCCCCCCC(=O)c1c(C)c(CCC(=O)O)n(Cc2ccc(O)cc2)c1C`: the inhibition in assay [1] is 53%.

Regarding `CCCCCCCCCCCC(=O)c1c(C)c(CCC(=O)NN)n(C)c1C`, the inhibition in assay [1] was found to be 35%.

Turning to `CCCCCCCC(=O)c1c(C)c(CCC(=O)O)n(C)c1C`, the inhibition result in assay [1] is “inactive”. For the same molecule, the inhibition in assay [4] is 55%.

In the case of `CCCCCCCCCCCC(=O)c1c(C)c(CCC(=O)O)n(Cc2ccc(C(=O)O)cc2)c1C`, in assay [1], the inhibition turned out to be 27%.

Consider `CCCCCCCCCCCC(=O)c1c(C)c(CCC(=O)O)n(Cc2ccc(Cl)cc2)c1C`, for which the inhibition in assay [1] stood at 78%.

For the molecule `CCCCCCCCCCCC(=O)c1c(C)c(CCC(=O)O)n(Cc2ccc(C)cc2)c1C`, the inhibition in assay [1] was 52%.

For `CCCCCCCCCCCC(=O)c1c(C)c(CC(=O)O)n(C)c1C`, in assay [1], the inhibition came to 22%.

For `CCCCCCCCCCCC(=O)c1c(-c2ccccc2)c(CCC(=O)O)n(Cc2ccccc2)c1C`, in assay [1], the inhibition is 64%.

For the molecule `Cc1c(C(=O)CCc2ccccc2)c(C)n(C)c1CCC(=O)O`, the inhibition entry in assay [1] and in assay [4] was “inactive” in each case.

Turning to `CCCCCCCCCCCC(=O)c1c(C)c(CC(=O)O)n(-c2ccccc2)c1C`, the inhibition in assay [1] stood at 23%.

For the molecule `CCCCCCCCCCCC(=O)c1c(C)c(C(=O)O)n(-c2ccccc2)c1C`, the inhibition in assay [1] was determined as 99%.

`CCCCCCCCCCCCCC(=O)c1c(C)c(CCC(=O)O)n(C)c1C`: the inhibition was 91% in assay [1] and 63% in assay [4].

Take `CCCCCCCCCCCC(=O)c1c(C)c(CCC(=O)O)n(Cc2ccc(C(N)=O)cc2)c1C`: in assay [1], the inhibition came out at 28%.

As to `CCCCCCCCCCCC(=O)c1c(C)c(CCC#N)n(C)c1C`, the inhibition in assay [1] came to 22%.

For the molecule `CCCCCCCCCCCC(=O)c1c(C)[nH]c(C(=O)O)c1C`, the inhibition in assay [1] turned out to be 62%.

For `Cc1c(C(=O)c2ccccc2)c(C)n(C)c1CCC(=O)O`, the inhibition result in assay [1] and in assay [4] was “inactive” in each case.

`CCCCCCCCCCCC(=O)c1c(-c2ccccc2)c(CCC(=O)O)n(C)c1C`: the inhibition in assay [1] is 90%. Moreover, the inhibition entry in assay [5] is “inactive”. In addition, the IC50 on Prostaglandin E synthase [6] amounted to 140 nM.

For the molecule `CCCCCCCCCCCC(=O)c1c(C)c(CCC(=O)O)n(-c2ccccc2)c1C`, the inhibition in assay [1] turned out to be 65%.

Consider `CCCCCCCCCCCC(=O)c1c(C)[nH]c(CCC(=O)O)c1C`, for which the inhibition in assay [1] is 38%.

As to `CCCCCCOc1ccc(C(=O)c2c(C)c(CCC(=O)O)n(C)c2C)cc1`, the inhibition is 32% in assay [1] and 64% in assay [4].

In the case of `CCCCCCCCCCCC(=O)c1c(C)c(CCC(N)=O)n(C)c1C`, in assay [1], the inhibition came out at 39%.

As to `CCCCCCCCCCCC(=O)c1c(C)c(CCCC(=O)O)n(C)c1C`, the inhibition in assay [1] worked out at 70%.

Turning to `Cc1c(C(=O)c2ccc3ccccc3c2)c(C)n(C)c1CCC(=O)O`, the inhibition entry in assay [1] and in assay [4] was “inactive” throughout.

Consider `CCCCCCCCCCCC(=O)c1cc(CC(=O)O)n(C)c1`, for which the inhibition entry in assay [1] is “inactive”.

Consider `CCCCCCCCCCCC(=O)c1c(C)c(CCC(=O)NS(=O)(=O)c2ccccc2)n(C)c1C`, for which the inhibition in assay [1] turned out to be 77%.

`CCCCCCC(=O)c1c(C)c(CCC(=O)O)n(C)c1C`: the inhibition entry in assay [1] and in assay [4] was “inactive” throughout.

Turning to `CCCCCCCCCCCC(=O)c1c(C)[nH]c(CC(=O)O)c1C`, in assay [1], the inhibition is 17%.

With `CCCCCCC(Sc1nc(Cl)cc(NCc2ccc(-c3ccccc3)cc2)n1)C(=O)O` (stereo not drawn), the inhibition entry in assay [5] is “inactive”.

Regarding `CCCCCCCCCCCC(=O)c1c(C)c(CCC(=O)O)n(Cc2ccc(OC)cc2)c1C`, the inhibition in assay [1] stood at 72%.

In the case of `CCCCCCCCCCCC(=O)c1c(C)c(C(=O)O)n(C)c1C`, the inhibition in assay [1] was 59%.

Turning to `Cc1c(C(=O)c2ccc(-c3ccccc3)cc2)c(C)n(C)c1CCC(=O)O`, the inhibition entry in assay [1] and in assay [4] was “inactive” throughout.

`CCCCCCCOc1cccc(C(=O)c2c(C)c(CCC(=O)O)n(C)c2C)c1`: the inhibition entry in assay [1] is “inactive”. For the same molecule, the inhibition in assay [4] was 67%.
